BindingDB's records for doi:10.1021/acs.jmedchem.8b00566 (Research Triangle Institute, 2018)

Assays:
[1] = target: T1, Sodium-dependent serotonin transporter (Homo sapiens, UniProt P31645); test: Displacement of [3H]-Paroxetine from recombinant human full length SERT after 60 mins by scintillation counting
Outline: (§1)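 Outsourced radioligand displacement panel run to the provider's standard protocols. Full concentration–displacement curves were run in duplicate. IC50 came from nonlinear regression. Ki was calculated by Cheng–Prusoff from the IC50, the radioligand concentration and historical Kd values of the ligand.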

[2] = target: Kappa-type opioid receptor (Homo sapiens, UniProt P41145); test: Binding affinity to human full length KOR after 60 mins by radioligand-based scintillation counting; outline: as §1
[3] = target: T1, Sodium-dependent serotonin transporter; test: Inhibition of human SERT expressed in HEK293 cells assessed as reduction in SERT-mediated substrate uptake after 30 mins by fluorescence-based assay
Outline: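 HEK293 cells stably expressing human SERT were plated at 15000 cells/well in DMEM + 1% dialyzed FBS for at least 6 h. Medium was replaced with 20 mM HEPES/HBSS pH 7.4 and drug was added for 30 min at 37 °C. Fluorescent uptake dye was then added and read after 30 min at 37 °C (ex 440/em 520 nm). IC50 came from nonlinear regression of fluorescence versus concentration.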

T1 sequence (P31645 whole entry): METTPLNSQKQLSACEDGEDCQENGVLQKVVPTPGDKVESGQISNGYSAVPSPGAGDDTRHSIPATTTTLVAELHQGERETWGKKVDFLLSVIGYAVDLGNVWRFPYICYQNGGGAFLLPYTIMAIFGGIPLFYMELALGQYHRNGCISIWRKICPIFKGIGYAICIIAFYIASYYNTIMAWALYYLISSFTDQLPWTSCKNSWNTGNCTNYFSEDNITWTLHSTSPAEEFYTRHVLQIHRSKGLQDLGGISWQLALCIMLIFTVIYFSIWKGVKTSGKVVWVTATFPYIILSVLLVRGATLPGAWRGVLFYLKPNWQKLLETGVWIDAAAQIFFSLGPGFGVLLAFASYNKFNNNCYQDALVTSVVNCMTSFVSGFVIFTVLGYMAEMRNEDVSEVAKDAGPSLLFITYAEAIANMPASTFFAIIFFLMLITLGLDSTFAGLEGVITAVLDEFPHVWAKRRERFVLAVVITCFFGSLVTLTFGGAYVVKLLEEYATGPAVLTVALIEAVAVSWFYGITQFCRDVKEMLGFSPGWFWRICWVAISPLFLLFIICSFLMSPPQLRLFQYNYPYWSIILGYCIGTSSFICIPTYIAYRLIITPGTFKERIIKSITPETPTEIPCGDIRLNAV
Sequence of Kappa-type opioid receptor (P41145 whole entry): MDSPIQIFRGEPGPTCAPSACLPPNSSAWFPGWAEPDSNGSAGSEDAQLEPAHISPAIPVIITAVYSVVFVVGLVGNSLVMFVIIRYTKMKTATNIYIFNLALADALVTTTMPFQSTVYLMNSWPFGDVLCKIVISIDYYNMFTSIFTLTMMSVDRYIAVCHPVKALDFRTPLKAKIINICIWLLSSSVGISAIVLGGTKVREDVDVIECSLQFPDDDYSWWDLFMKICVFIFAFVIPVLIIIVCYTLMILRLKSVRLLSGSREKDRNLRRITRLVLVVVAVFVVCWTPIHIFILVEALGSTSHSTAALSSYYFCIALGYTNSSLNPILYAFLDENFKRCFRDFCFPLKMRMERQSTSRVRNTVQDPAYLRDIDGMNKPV

COCc1ccc(-c2ccc(N(C[C@@H](N)[C@@H](C)OC)C(=O)[C@@H]3C[C@H]3c3ccccn3)cc2)cc1
Ki [1]: 750 nM
Ki [2]: 2290 nM
IC50 [3]: 25100 nM
